≈ marks a conversion by molar mass, not a printed value.
Experiments:
Type in all cases: functional
Staphylococcus aureus [1] = test: Antimicrobial activity against Staphylococcus aureus ATCC 25923 by broth microdilution method
How it was run: (§1)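 Inocula were saline (0.85% NaCl) suspensions at 0.5 McFarland (150 × 10⁶ CFU/mL). Compounds were first screened by agar dilution on Mueller-Hinton agar, and active ones then went to broth microdilution. MIC is the lowest concentration inhibiting growth. The negative control was medium containing DMSO at the final concentration, without compound.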

[2] = system: Staphylococcus epidermidis; test: Antimicrobial activity against Staphylococcus epidermidis ATCC 12228 by broth microdilution method; how it was run: as §1
Pseudomonas aeruginosa = test: Antimicrobial activity against Pseudomonas aeruginosa ATCC 9027 by broth microdilution method; how it was run: as §1
Micrococcus luteus = test: Antimicrobial activity against Micrococcus luteus ATCC 10240 by broth microdilution method; how it was run: as §1
Bacillus cereus = test: Antimicrobial activity against Bacillus cereus ATCC 10876 by broth microdilution method; how it was run: as §1
Staphylococcus aureus [3] = test: Ratio of MBC to MIC for methicillin-resistant Staphylococcus aureus 14001 by broth microdilution method
How it was run: (§2)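 Inoculum in sterile saline (0.85% NaCl), adjusted to 0.5 McFarland (150 × 10⁶ CFU/mL). Compounds first screened by agar dilution on Mueller-Hinton agar, then titrated by broth microdilution. Medium with DMSO at the final concentration and no compound served as negative control. MIC is the lowest concentration inhibiting growth. MBC is the lowest concentration giving >99.9% reduction in CFU of the initial inoculum.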

Staphylococcus aureus [4] = test: Antimicrobial activity against methicillin-resistant Staphylococcus aureus 14001 by broth microdilution method; how it was run: as §2
Proteus mirabilis = test: Antimicrobial activity against Proteus mirabilis ATCC 12453 by broth microdilution method; how it was run: as §1
Bacillus subtilis = test: Antimicrobial activity against Bacillus subtilis ATCC 6633 by broth microdilution method; how it was run: as §1
Escherichia coli = test: Antimicrobial activity against Escherichia coli ATCC 25922 by broth microdilution method; how it was run: as §1

Compound	MIC (Staphylococcus aureus [1]) [µM]	MIC [2] [µM]	MIC (Pseudomonas aeruginosa) [µM]	MIC (Micrococcus luteus) [µM]	MIC (Bacillus cereus) [µM]	Ratio (Staphylococcus aureus [3])	MBC (Staphylococcus aureus [4]) [µM]	MIC (Staphylococcus aureus [4]) [µM]	MIC (Proteus mirabilis) [µM]	MIC (Bacillus subtilis) [µM]	MIC (Escherichia coli) [µM]
COc1ccc(-n2c(-c3cccc(Cl)c3)nn(CN3CCN(c4cc5c(cc4F)c(=O)c(C(=O)O)cn5C4CC4)CC3)c2=S)cc1	1.48 (≈ 0.979 µg/mL)	1.48 (≈ 0.979 µg/mL)	0.36 (≈ 0.238 µg/mL)	2.95 (≈ 1.95 µg/mL)	0.36 (≈ 0.238 µg/mL)	1	0.74 (≈ 0.489 µg/mL)	0.74 (≈ 0.489 µg/mL)	0.023 (≈ 0.0152 µg/mL)	0.09 (≈ 0.0595 µg/mL)	0.023 (≈ 0.0152 µg/mL)
O=C(O)c1cn(C2CC2)c2cc(N3CCN(Cn4nc(-c5cccc(Cl)c5)n(-c5ccc(Br)cc5)c4=S)CC3)c(F)cc2c1=O	5.51 (≈ 3.91 µg/mL)	5.51 (≈ 3.91 µg/mL)	1.38 (≈ 0.98 µg/mL)	10.1 (≈ 7.17 µg/mL)	1.38 (≈ 0.98 µg/mL)	2	5.51 (≈ 3.91 µg/mL)	2.76 (≈ 1.96 µg/mL)	0.17 (≈ 0.121 µg/mL)	0.34 (≈ 0.241 µg/mL)	0.084 (≈ 0.0596 µg/mL)
O=C(O)c1cn(C2CC2)c2cc(N3CCN(Cn4nc(-c5cccc(Cl)c5)n(-c5cccc(I)c5)c4=S)CC3)c(F)cc2c1=O	1.29 (≈ 0.977 µg/mL)	1.29 (≈ 0.977 µg/mL)	0.16 (≈ 0.121 µg/mL)	2.58 (≈ 1.95 µg/mL)	0.16 (≈ 0.121 µg/mL)	8	5.16 (≈ 3.91 µg/mL)	0.64 (≈ 0.484 µg/mL)	0.04 (≈ 0.0303 µg/mL)	0.04 (≈ 0.0303 µg/mL)	0.02 (≈ 0.0151 µg/mL)
O=C(O)c1cn(C2CC2)c2cc(N3CCN(Cn4nc(-c5cccc(Cl)c5)n(-c5ccc(I)cc5)c4=S)CC3)c(F)cc2c1=O	5.16 (≈ 3.91 µg/mL)	5.16 (≈ 3.91 µg/mL)	1.29 (≈ 0.977 µg/mL)	10.3 (≈ 7.8 µg/mL)	1.29 (≈ 0.977 µg/mL)	2	5.16 (≈ 3.91 µg/mL)	2.58 (≈ 1.95 µg/mL)	0.16 (≈ 0.121 µg/mL)	0.32 (≈ 0.242 µg/mL)	0.08 (≈ 0.0606 µg/mL)
O=C(O)c1cn(C2CC2)c2cc(N3CCN(Cn4nc(-c5cccc(Cl)c5)n(-c5ccc(F)cc5F)c4=S)CC3)c(F)cc2c1=O	0.73 (≈ 0.487 µg/mL)	0.73 (≈ 0.487 µg/mL)	0.36 (≈ 0.24 µg/mL)	2.92 (≈ 1.95 µg/mL)	0.18 (≈ 0.12 µg/mL)	1	0.73 (≈ 0.487 µg/mL)	0.73 (≈ 0.487 µg/mL)	0.022 (≈ 0.0147 µg/mL)	0.09 (≈ 0.06 µg/mL)	0.022 (≈ 0.0147 µg/mL)
O=C(O)c1cn(C2CC2)c2cc(N3CCN(Cn4nc(-c5cccc(Cl)c5)n(-c5ccc(Cl)cc5Cl)c4=S)CC3)c(F)cc2c1=O	1.4 (≈ 0.98 µg/mL)	0.7 (≈ 0.49 µg/mL)	0.17 (≈ 0.119 µg/mL)	2.78 (≈ 1.95 µg/mL)	0.17 (≈ 0.119 µg/mL)	64	44.6 (≈ 31.2 µg/mL)	0.7 (≈ 0.49 µg/mL)	0.043 (≈ 0.0301 µg/mL)	0.043 (≈ 0.0301 µg/mL)	0.043 (≈ 0.0301 µg/mL)
O=C(O)c1cn(C2CC2)c2cc(N3CCN(Cn4nc(-c5cccc(Cl)c5)n(-c5cc(Cl)cc(Cl)c5)c4=S)CC3)c(F)cc2c1=O	22.3 (≈ 15.6 µg/mL)	22.3 (≈ 15.6 µg/mL)	11.2 (≈ 7.81 µg/mL)	44.6 (≈ 31.2 µg/mL)	5.58 (≈ 3.91 µg/mL)	2	44.6 (≈ 31.2 µg/mL)	22.3 (≈ 15.6 µg/mL)	0.7 (≈ 0.49 µg/mL)	1.4 (≈ 0.98 µg/mL)	0.7 (≈ 0.49 µg/mL)
Cn1c(-c2cccc(Cl)c2)nn(CN2CCN(c3cc4c(cc3F)c(=O)c(C(=O)O)cn4C3CC3)CC2)c1=S	0.86 (≈ 0.489 µg/mL)	0.86 (≈ 0.489 µg/mL)	0.1 (≈ 0.0569 µg/mL)	1.72 (≈ 0.979 µg/mL)	0.21 (≈ 0.12 µg/mL)	2	0.86 (≈ 0.489 µg/mL)	0.42 (≈ 0.239 µg/mL)	0.053 (≈ 0.0302 µg/mL)	0.053 (≈ 0.0302 µg/mL)	0.053 (≈ 0.0302 µg/mL)
O=C(O)c1cn(C2CC2)c2cc(N3CCNCC3)c(F)cc2c1=O [CIPROFLOXACIN]	2.96 (≈ 0.981 µg/mL)	1.48 (≈ 0.49 µg/mL)	0.72 (≈ 0.239 µg/mL)	5.88 (≈ 1.95 µg/mL)	0.36 (≈ 0.119 µg/mL)	4	5.92 (≈ 1.96 µg/mL)	1.48 (≈ 0.49 µg/mL)	0.045 (≈ 0.0149 µg/mL)	0.09 (≈ 0.0298 µg/mL)	0.024 (≈ 0.00795 µg/mL)
CN[C@H](CC(C)C)C(=O)N[C@H]1C(=O)N[C@@H](CC(N)=O)C(=O)N[C@H]2C(=O)N[C@H]3C(=O)N[C@H](C(=O)N[C@H](C(=O)O)c4cc(O)cc(O)c4-c4cc3ccc4O)[C@H](O)c3ccc(c(Cl)c3)Oc3cc2cc(c3O[C@@H]2O[C@H](CO)[C@@H](O)[C@H](O)[C@H]2O[C@H]2C[C@](C)(N)[C@H](O)[C@H](C)O2)Oc2ccc(cc2Cl)[C@H]1O [VANCOMYCIN]							2.7 (≈ 3.91 µg/mL)	0.68 (≈ 0.986 µg/mL)			

Source: ChEMBL document CHEMBL2311311, “Synthesis and in vitro activity of 1,2,4-triazole-ciprofloxacin hybrids against drug-susceptible and drug-resistant bacteria” (Eur J Med Chem, 2013)
